Results on two compounds are retold here after ChEMBL document CHEMBL2029317, “(Z)-2-(2-bromophenyl)-3-{[4-(1-methyl-piperazine)amino]phenyl}acrylonitrile (DG172): an orally bioavailable PPARβ/δ-selective ligand with inverse agonistic properties” (J Med Chem, 2012).

Activity calls are given as the source filed them. The rule behind the calls is not given here. Some results are limits rather than exact numbers.

Series [1] in a line: Oral bioavailability in CD1 mouse at 5 mg/kg. It is filed as ADME, organism-based. The note with it: in vivo. In short, it runs like this: (§1)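 Male CD-1 mice dosed iv by tail vein (1 mg/kg) or po by gastric gavage (5 mg/kg). Vehicle was DMSO/Solutol HS 15/PBS pH 7.4 (5/5/90, v/v/v). Blood was taken at eight time points from 10 min to 12 h, by parallel sampling of three mice per point. Plasma was acetonitrile-precipitated and analysed by HPLC-MS/MS, and basic PK parameters were derived.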

For the next series, the system named is Mus musculus. Description: AUC (infinity) in CD1 mouse at 5 mg/kg, po. The arrangement: time infinity, dose 5 mg/kg, route oral. It is filed as ADME, organism-based, Plasma. Conditions: in vivo. In outline: as §1
The target in series [2] is T1, Peroxisome proliferator-activated receptor delta (Mus musculus) (UniProt P35396).
T1 sequence (whole entry): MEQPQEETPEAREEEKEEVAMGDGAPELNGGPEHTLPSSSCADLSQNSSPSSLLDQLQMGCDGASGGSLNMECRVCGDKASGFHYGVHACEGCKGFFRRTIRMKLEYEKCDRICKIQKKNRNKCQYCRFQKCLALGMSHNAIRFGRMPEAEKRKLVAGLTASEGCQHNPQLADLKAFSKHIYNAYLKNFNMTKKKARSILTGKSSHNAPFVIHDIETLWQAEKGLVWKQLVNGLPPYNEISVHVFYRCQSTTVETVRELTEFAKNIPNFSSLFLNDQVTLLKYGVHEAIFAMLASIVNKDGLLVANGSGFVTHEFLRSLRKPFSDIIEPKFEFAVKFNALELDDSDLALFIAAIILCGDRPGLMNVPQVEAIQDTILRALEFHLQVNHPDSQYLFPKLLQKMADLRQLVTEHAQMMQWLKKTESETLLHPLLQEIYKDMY
The note with it: 1 uM.

Series [3] is described as follows: Half life in CD1 mouse at 5 mg/kg, po. The series is classed as ADME, organism-based. Also noted: dose 5 mg/kg, route oral. The note with it: in vivo. In short, it runs like this:
as §1

Series [4] concerns the target T2, Peroxisome proliferator-activated receptor delta (Mus musculus, UniProt P35396).
T2 sequence (P35396 whole entry): T1 sequence (whole entry)
As to the kind of experiment: Inverse agonist activity at PPARbeta/delta in mouse C2C12 cells assessed as inhibition of Angptl4 expression after 24 hrs by RT-qPCR analysis. The series is classed as functional, cell-based. For orientation: Quantitative PCR measures a nucleic acid by following its amplification.

Series [5] deals with T1, Peroxisome proliferator-activated receptor delta (Mus musculus). Description: Inverse agonist activity at GST-tagged recombinant mouse PPARbeta/delta assessed as increase in corepressor peptide SMRT-ID2 interaction after 60 mins by TR-FRET assay. It is filed as functional. In outline:
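LanthaScreen TR-FRET coregulator assay: recombinant GST-PPARβ/δ LBD, labelled by a terbium-coupled anti-GST antibody, was incubated with fluorescein-labelled SMRT-ID2 corepressor peptide and compound. Signal is the 520/495 nm emission ratio, as triplicate averages ± SD, with t test against untreated sample.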

A further series relates to Macrophage. As to the kind of experiment: Inhibition of Angptl expression in mouse Ppard-knock out macrophages at 1 uM after 6 hrs by RT-qPCR analysis. It is filed as functional, cell-based. In outline:
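Macrophages from Ppard null and wild-type mice were treated with compound (1 μM), agonist L165,041 (500 nM) or DMSO solvent for 6 h. Angptl4 mRNA was measured by RT-qPCR with L27 as the normalizer.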

Series [6] has as its target T3, Peroxisome proliferator-activated receptor gamma (Homo sapiens) (UniProt P37231).
T3 sequence (whole entry): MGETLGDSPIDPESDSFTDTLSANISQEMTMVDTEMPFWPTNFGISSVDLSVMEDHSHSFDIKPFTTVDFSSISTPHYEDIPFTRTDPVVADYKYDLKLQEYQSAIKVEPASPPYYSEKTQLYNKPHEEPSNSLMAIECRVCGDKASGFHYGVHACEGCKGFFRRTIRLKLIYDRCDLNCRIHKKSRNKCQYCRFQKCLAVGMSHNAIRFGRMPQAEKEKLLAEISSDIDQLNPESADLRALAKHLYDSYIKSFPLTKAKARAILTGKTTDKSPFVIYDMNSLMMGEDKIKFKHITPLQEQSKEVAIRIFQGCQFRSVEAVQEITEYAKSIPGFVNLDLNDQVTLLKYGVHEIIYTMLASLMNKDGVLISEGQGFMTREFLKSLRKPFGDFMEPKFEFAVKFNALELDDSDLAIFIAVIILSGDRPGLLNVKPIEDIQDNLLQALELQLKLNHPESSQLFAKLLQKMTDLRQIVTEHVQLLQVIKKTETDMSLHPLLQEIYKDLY
As to the kind of experiment: Displacement of fluormone Pan-PPAR Green from PPARgamma at 100 to 1000 nM after 60 mins by TR-FRET assay.

The nature of series [7]: Cmax in CD1 mouse at 5 mg/kg, po. It is filed as ADME, organism-based. The arrangement: dose 5 mg/kg, route oral. Conditions: in vivo. In short, it runs like this: as §1
The nature of series [8]: Drug uptake in CD1 mouse blood at 5 mg/kg, po up to 30 mins.
Series [9] has as its target T1, Peroxisome proliferator-activated receptor delta (Mus musculus). As to the kind of experiment: Displacement of fluormone Pan-PPAR Green from mouse recombinant GST-tagged PPARbeta/delta LBD after 60 mins by TR-FRET assay. Background: TR-FRET usually uses a lanthanide donor and a delayed reading to cut background.

A word on the bioavailability: it is the share of a dose that reaches the circulation, judged against a reference dose that is usually intravenous. Lower therefore signals poor availability. Broadly, the AUC is the area under the concentration-time curve, a measure of exposure. The term half-life denotes how long it takes for the measured level to halve. A low value points to rapid decline. One may read the IC50 as the concentration that inhibits the measured activity by half. One may read the Cmax as the maximum level reached in the sampled fluid or tissue. Consider `CN1CCN(c2ccc(/C=C(\C#N)c3ccccc3Br)cc2)CC1`, for which, in series [1], the bioavailability was 72%. Also, in the series with Mus musculus, the AUC worked out at 137 ng·h/mL. In addition, the inhibition entry in series [2] is “Active”. The half-life in series [3] turned out to be 10.6 h. For the same compound, the IC50 in [4] turned out to be 9.5 nM. In series [5], the result was Active. Moreover, the inhibition entry in the series with Macrophage was “inactive”. In addition, the result in [6] was inactive. The highest level in series [7] (Cmax) was 94 ng/mL.

In series [8], `CN(C)c1ccc(/C=C(\C#N)c2ccccc2Cl)cc1` registered a concentration at 0.5 h of at most 6 ng/mL. For the same compound, the outcome in series [9] and in series [5] was Active. The IC50 in series [4] stood at 52 nM. Further, the outcome in [6] was inactive.
